ChEMBL document CHEMBL6177924, “Synthesis and antifungal evaluation of new azole derivatives containing 1,2,3-triazole” (RSC Med Chem, 2025)
Converted amounts (≈) assume the structure as drawn. The source made the active and inactive calls. The calls are words filed in the database; no cut-off is given here.

Columns and labels:
Candida albicans [1] = experiment: Antifungal activity against drug sensitive Candida albicans SC5314 assessed as inhibition of fungal growth incubated for 24 hrs by CLSI protocol based microdilution method; type: functional
Method in brief: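 Broth microdilution of log-phase C. albicans at 1×10^5 CFU/mL in Sabouraud liquid medium (SDB). Compounds serially diluted 5-fold to final 200-0.064 µg/mL, DMSO below 0.1%. Triplicate wells, 200 µL final volume, with growth, blank and fluconazole controls. Incubated 24 h at 30 °C, OD read at 630 nm; experiment repeated three times.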

Candida albicans [2] = experiment: Antifungal activity against drug resistant Candida albicans SC5314-FR assessed as inhibition of fungal growth incubated for 24 hrs by CLSI protocol based microdilution method; type: functional
Method in brief: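 Fluconazole-resistant strain derived from SC5314 by fluconazole exposure. Log-phase cells at 1×10^5 CFU/mL in SDB. Drug fivefold serial dilutions, 200–0.064 µg/mL final, DMSO <0.1%, triplicate wells, 200 µL. Incubated 30 °C for 24 h and read at OD630. Growth, blank and fluconazole controls included. Run three times.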

16HBE14o- = experiment: Cytotoxicity against human 16HBE14o- cells assessed as reduction in cell viability 0.032 to 100 microg/ml incubated for 48 hrs by CCK8 assay; type: toxicity, cell-based; conditions: dose 0.032-100 µg/ml
Method in brief: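 16HBE cells seeded in RPMI1640 + 10% FBS + 1% antibiotics and attached 24 h at 37 °C. Medium replaced with drug in fivefold dilutions from 100 µg/mL, with fluconazole, growth and blank controls. Incubated 48 h, then CCK8 reagent added and plates incubated for viability read-out.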

Cell membrane [3] = experiment: Induction of cell membrane permeability in Candida albicans assessed as increase in red fluorescence incubated for 16 to 24 hrs by PI staining based fluorescence microscopic analysis; type: subcellular; conditions: time 16-24 hrs
Method in brief: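 C. albicans at 1×10^5 CFU/mL in SDB grown with drug (0.27, 0.53, 1.06 µg/mL), fluconazole or no drug at 30 °C, 150 r/min, for 16-24 h. Cells washed and resuspended in PBS at 2×10^6 CFU/mL. Stained with propidium iodide (final 5 µg/mL) 30 min at room temperature in the dark, then washed. Imaged by fluorescence microscopy and fluorescence intensity measured.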

Candida albicans [4] = experiment: Induction of morphological changes in Candida albicans assessed as loose distribution of cytoplasm incubated for 16 to 24 hrs by transmission electron microscopic analysis; type: functional, organism-based; conditions: time 16-24 hrs
Method in brief: (§1)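 Cells at 5×10^5 CFU/mL in SDB with drug (0.27, 0.53, 1.06 µg/mL), fluconazole or no drug. Shaken 150 r/min at 30 °C for 16–24 h, pelleted and PBS-washed. Fixed in 3% paraformaldehyde/2.5% glutaraldehyde at 4 °C, post-fixed in 1% OsO4, acetone-dehydrated and Epon-812 embedded. 60–90 nm sections stained with uranyl acetate and lead citrate, imaged by TEM.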

Candida albicans [5] = experiment: Induction of morphological changes in Candida albicans assessed as absence of intracellular substance incubated for 16 to 24 hrs by transmission electron microscopic analysis; type: functional, organism-based; conditions: time 16-24 hrs; method in brief: as §1
Candida albicans [6] = experiment: Antifungal activity against Candida albicans assessed as inhibition of mycelia formation measured after 4 to 8 hrs by inverted microscopic analysis; type: functional, organism-based; conditions: time 4-8 hrs
Method in brief: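 Hyphae induced in SD + 10% FBS or in Spider medium, log-phase cells at 1×10^5 CFU/mL. Drug at 0.27, 0.53 or 1.06 µg/mL, with fluconazole and drug-free controls, 1 mL per well in 24-well plates, triplicate. […], and mycelium formation viewed and photographed by inverted microscope at 4 and 8 h.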

Cell membrane [7] = experiment: Induction of cell membrane permeability in Candida albicans assessed as increase in fluorescence intensity by multifunctional enzymatic assay; type: subcellular
Candida albicans [8] = experiment: Antifungal activity against Candida albicans SC5314 assessed as inhibition of fungal growth measured up to 48 hrs by time-killing curve analysis; type: functional, organism-based
Method in brief: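 Log-phase cells at 1×10^5 CFU/mL in SDB, 10 mL per group. Drug at 0.27, 0.53 or 1.06 µg/mL, plus fluconazole and untreated controls. Shaken 150 r/min at 30 °C. Samples taken at 0, 4, 8, 12, 24, 36 and 48 h and read at A630, triplicate wells. Absorbance plotted against time.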

Candida albicans [9] = experiment: Induction of morphological changes in Candida albicans assessed as normal cell wall appearance incubated for 16 to 24 hrs by transmission electron microscopic analysis; type: functional, organism-based; conditions: time 16-24 hrs; method in brief: as §1
Candida albicans [10] = experiment: Induction of morphological changes in Candida albicans assessed as blurred spacing between cell wall and cell membrane incubated for 16 to 24 hrs by transmission electron microscopic analysis; type: functional, organism-based; conditions: time 16-24 hrs; method in brief: as §1
Candida albicans [11] = experiment: Antibiofilm activity in Candida albicans SC5314 assessed as decrease in number of mycelia measured after 24 hrs by inverted microscopic analysis; type: functional, organism-based
Method in brief: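 Log-phase cells at 1×10^5 CFU/mL in RPMI1640 + 10% FBS allowed to adhere 90 min at 30 °C in 24-well plates. Excess medium removed, then 1 mL medium with or without drug (0.27, 0.53, 1.06 µg/mL; fluconazole group) added for 24 h at 30 °C. Crystal violet stain 30 min, PBS washes ×3, biofilm viewed by inverted microscope.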

| SMILES | MIC50 (Candida albicans [1]) [µg/mL] | MIC50 (Candida albicans [2]) [µg/mL] | other results |
| --- | --- | --- | --- |
| COc1ccc(C(=O)Cn2cc(COC(Cn3ccnc3)c3ccc(Cl)cc3Cl)nn2)cc1OC (stereo unspecified) | 16.6 (≈ 32.2 µM) | 58.6 (≈ 113 µM) |  |
| Clc1ccc(C(Cn2ccnc2)OCc2cn(C/C=C/c3ccccc3)nn2)c(Cl)c1 (stereo unspecified) | 1.57 (≈ 3.46 µM) | 11.5 (≈ 25.2 µM) |  |
| COC(=O)Cn1cc(COC(Cn2ccnc2)c2ccc(Cl)cc2Cl)nn1 (stereo unspecified) | 1.62 (≈ 3.95 µM) | > 200 |  |
| COC(=O)/C=C/c1ccc(Cn2cc(COC(Cn3ccnc3)c3ccc(Cl)cc3Cl)nn2)cc1 (stereo unspecified) | 16.5 (≈ 32.2 µM) | 17.8 (≈ 34.8 µM) |  |
| Clc1ccc(C(Cn2ccnc2)OCc2cn(Cc3ccccc3)nn2)c(Cl)c1 (stereo unspecified) | 6.63 (≈ 15.5 µM) | 21.5 (≈ 50.2 µM) |  |
| O=C(Cn1cc(COC(Cn2ccnc2)c2ccc(Cl)cc2Cl)nn1)c1ccccc1 (stereo unspecified) | 1.61 (≈ 3.53 µM) | 23.4 (≈ 51.3 µM) |  |
| O=C(Cn1cc(COC(Cn2ccnc2)c2ccc(Cl)cc2Cl)nn1)c1ccc(Br)cc1 (stereo unspecified) | 0.51 (≈ 0.953 µM) | 9.83 (≈ 18.4 µM) |  |
| Cc1ccc(C(=O)Cn2cc(COC(Cn3ccnc3)c3ccc(Cl)cc3Cl)nn2)cc1 (stereo unspecified) | 3.34 (≈ 7.1 µM) | 26.2 (≈ 55.6 µM) |  |
| CC(=O)Cn1cc(COC(Cn2ccnc2)c2ccc(Cl)cc2Cl)nn1 (stereo unspecified) | 90.8 (≈ 230 µM) | > 200 |  |
| OC(Cn1cncn1)(Cn1cncn1)c1ccc(F)cc1F [FLUCONAZOLE] | 1.52 (≈ 4.96 µM) | > 200 | Activity (16HBE14o-): Non-toxic; Activity (Cell membrane [3]): Active; Small Amount Of Red Fluorescence Observed; Activity (Candida albicans [4]): Active; Activity (Candida albicans [5]): Active; Activity (Candida albicans [6]): Active; Activity (Cell membrane [7]): Active; Activity (Candida albicans [8]): Active; Activity (Candida albicans [9]): Active; Activity (Candida albicans [10]): Active; Activity (Candida albicans [11]): Active |
| O=[N+]([O-])c1ccc(Cn2cc(COC(Cn3ccnc3)c3ccc(Cl)cc3Cl)nn2)cc1 (stereo unspecified) | 21.6 (≈ 45.6 µM) | 72.4 (≈ 153 µM) |  |
| Fc1ccc(Cn2cc(COC(Cn3ccnc3)c3ccc(Cl)cc3Cl)nn2)cc1F (stereo unspecified) | 11.4 (≈ 24.7 µM) | 21.4 (≈ 46 µM) |  |
| N#Cc1ccc(Cn2cc(COC(Cn3ccnc3)c3ccc(Cl)cc3Cl)nn2)cc1 (stereo unspecified) | 26.1 (≈ 57.6 µM) | 93.2 (≈ 206 µM) |  |
| Clc1ccc(C(Cn2ccnc2)OCc2cn(Cc3ccc(Br)cc3)nn2)c(Cl)c1 (stereo unspecified) | 1.33 (≈ 2.62 µM) | 9.03 (≈ 17.8 µM) |  |
| O=C(Cn1cc(COC(Cn2ccnc2)c2ccc(Cl)cc2Cl)nn1)c1ccc(F)cc1F (stereo unspecified) | 0.69 (≈ 1.4 µM) | 19.3 (≈ 39.2 µM) |  |
| Clc1ccc(C(Cn2ccnc2)OCc2cn(Cc3ccc4ccccc4c3)nn2)c(Cl)c1 (stereo unspecified) | 1.57 (≈ 3.28 µM) | 4.57 (≈ 9.55 µM) |  |
| O=C(Cn1cc(COC(Cn2ccnc2)c2ccc(Cl)cc2Cl)nn1)c1ccc(Cl)cc1Cl (stereo unspecified) | 8.72 (≈ 16.6 µM) | 19.9 (≈ 37.9 µM) |  |
| C=CCn1cc(COC(Cn2ccnc2)c2ccc(Cl)cc2Cl)nn1 (stereo unspecified) | 29.4 (≈ 77.8 µM) | 77.9 (≈ 206 µM) |  |
| ClCCn1cc(COC(Cn2ccnc2)c2ccc(Cl)cc2Cl)nn1 (stereo unspecified) | 1.2 (≈ 2.99 µM) | 14.1 (≈ 35.3 µM) |  |
| FC(F)(F)c1ccc(Cn2cc(COC(Cn3ccnc3)c3ccc(Cl)cc3Cl)nn2)cc1 (stereo unspecified) | 9.77 (≈ 19.7 µM) | 15 (≈ 30.1 µM) |  |
| O=C(Cn1cc(COC(Cn2ccnc2)c2ccc(Cl)cc2Cl)nn1)c1ccccc1Cl (stereo unspecified) | 4.71 (≈ 9.6 µM) | 24.1 (≈ 49 µM) |  |
| O=C(Cn1cc(COC(Cn2ccnc2)c2ccc(Cl)cc2Cl)nn1)c1ccc(F)cc1 (stereo unspecified) | 1.17 (≈ 2.47 µM) | 15.9 (≈ 33.6 µM) |  |
| Clc1ccc(Cn2cc(COC(Cn3ccnc3)c3ccc(Cl)cc3Cl)nn2)cc1 (stereo unspecified) | 1.78 (≈ 3.85 µM) | 11 (≈ 23.7 µM) |  |
